The subject of series [1] is MCF7. In words: Antimigratory activity against human MCF7 cells at 2 to 10 uM measured after 24 hrs by transwell assay. Format: functional, cell-based. The method, boiled down:
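Cells seeded on upper side of polycarbonate transwell filters in serum-free medium, drug at 0, 2 or 10 µM; complete serum-containing medium in lower chamber as chemoattractant. After 24 h migrated cells fixed in 4% paraformaldehyde 20 min, crystal violet stained 20 min, imaged and counted. Three independent experiments.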

In series [2] the test system is MCF7. In words: Inhibition of epithelial-mesenchymal transition in human MCF7 cells assessed as decrease in vimentin expression level at 2 to 10 uM after 48 hrs by Western blot analysis. Format: functional, cell-based. In short, it runs like this:
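MCF-7 cells in RPMI 1640 with 10% FBS, 37 °C, 5% CO2, exposed to no drug, 2 or 10 µM for 48 h. RIPA lysates, BCA quantitation, 8% SDS-PAGE, PVDF transfer, primary antibodies overnight 4 °C, secondary 2 h RT, ECL and densitometry for ZO-1, E-cadherin, N-cadherin, vimentin. Mean ± SD of 3 independent tests.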
In general terms: A western blot detects proteins with antibodies after separation by electrophoresis.

For series [3], the system named is HUVEC. Kind of series: Reduction in SHC expression in HUVEC at 2 to 10 uM after 48 hrs by Western blot analysis. Format: functional, cell-based. As to conditions: Homo sapiens. The method, boiled down:
(§1)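 HUVECs grown in RPMI 1640 with 10% FBS, 37 °C, 5% CO2; treated with no drug, 2 or 10 µM for 48 h. Lysed in RIPA with protease/phosphatase inhibitors on ice 30 min, protein by BCA, 8% SDS-PAGE, PVDF transfer, milk block, primary antibody overnight 4 °C, secondary 2 h RT; ECL detection, densitometry. Probed VEGF-R, FAK, p-FAK, SHC.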

Series [4] relates to A549. In words: Antitumour activity against human A549 cells assessed as cell growth inhibition measured after 72 hrs by SRB assay. The format is functional, cell-based. As to conditions: A549, 72 h. The method, boiled down:
(§2)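 Exponentially growing cells trypsinized, seeded at 5 × 10^4 cells/mL in 96-well plates, cultured overnight, then exposed to compounds for 72 h. Cells fixed with 10% TCA 1 h, stained with SRB 15 min, dye dissolved in Tris-HCl, absorbance read; 50% growth-inhibitory concentration calculated.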

Series [5] is described as follows: Toxicity in nude mouse xenografted with human MCF7 cells assessed as effect on lung morphological changes at 22.5 to 45 mg/kg/day, ip administered for 21 days by HE staining analysis. The note with it: in vivo, 504 h. Format: organism-based. On the technique in general: A xenograft is tissue or cells of one species grown in another, often human tumour cells in immunodeficient mice.

Series [6] deals with HUVEC. In words: Reduction in VEGFR expression in HUVEC at 2 to 10 uM after 48 hrs by Western blot analysis. As to conditions: Homo sapiens. Format: functional, cell-based. In short, it runs like this: as §1
In series [7] the test system is MCF7. In words: Antitumour activity against human MCF7 cells xenografted in nude mouse assessed as decrease in tumour weight at 22.5 to 45 mg/kg/day, ip administered for 21 days. The format is functional, organism-based. In short, it runs like this:
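Nude mice (male/female, 4–6 weeks) injected subcutaneously in right forelimb with 5 × 10^7 MCF-7 cells in 200 µL saline; at mean tumour 100 mm3 randomized (n = 5/group): saline 0.2 mL/day, 22.5 or 45 mg/kg/day ip for 21 days. Body weight and tumour volume (length × width²/2) every other day; tumours weighed at day 21.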

Series [8] is described as follows: Toxicity in nude mouse xenografted with human MCF7 cells assessed as effect on spleen morphological changes at 22.5 to 45 mg/kg/day, ip administered for 21 days by HE staining analysis. Format: organism-based. As to conditions: in vivo, 504 h.
The subject of series [9] is SMMC-7721. In words: Antitumour activity against human SMMC7721 cells assessed as cell growth inhibition measured after 72 hrs by SRB assay. The format is functional, cell-based. As to conditions: SMMC-7721, 72 h. In short, it runs like this:
as §2
In general terms: The SRB assay estimates cell density from bound dye.

Series [10] has as its system HUVEC. Kind of series: Antimigratory activity against HUVEC at 2 to 10 uM measured after 48 hrs by wound healing assay. Format: functional, cell-based. The note with it: Homo sapiens. The method, boiled down: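 Cells seeded in 6-well plates, monolayer scratched with pipette tip, washed twice, kept in medium with 2% FBS. Gaps imaged, then drug added (0, 2 or 10 µM for HUVEC and MCF-7); gaps re-imaged after 48 h and migration rate calculated. Three independent experiments; one-way ANOVA.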

The nature of series [11]: Toxicity in nude mouse xenografted with human MCF7 cells assessed as liver edema at 22.5 to 45 mg/kg/day, ip administered for 21 days by HE staining analysis. The format is organism-based. As to conditions: in vivo, 504 h.
In series [12] the test system is PC-3. Kind of series: Cytotoxicity against human PC3 cells assessed as reduction in cell viability measured after 48 to 72 hrs by MTT assay. The format is cell-based. In short, it runs like this: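 Cells seeded at 3 × 10^3 per well in 96-well plates, incubated overnight, then given fresh medium with a range of drug concentrations for 48 h or 72 h. MTT added (final 500 µg/mL) for 4 h, formazan dissolved in DMSO, absorbance at 570 nm; IC50 derived. Mean ± SD of 3 independent tests.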

Experimental findings from ChEMBL document CHEMBL4393712, “Discovery of chalcone-modified estradiol analogs as antitumour agents that Inhibit tumour angiogenesis and epithelial to mesenchymal transition” (Eur J Med Chem, 2019) are described below.

Molecules are shown by their SMILES. The source made the active and inactive calls. No cut-off for these calls is given here.

One may read the IC50 as the midpoint of a concentration-inhibition curve. On to `COc1cc2c(cc1O)CC[C@@H]1[C@@H]2CC[C@]2(C)C(=O)/C(=C/c3ccc(Cl)cc3)C[C@@H]12`, for which the outcome in series [1] and in series [10] was Active. Also, the inhibition result in series [2], in series [3], in series [6] and in series [7] was “Active” each time. Moreover, the IC50 in series [4] came out at 23.2 µM; in series [9] it was 4.3 µM. The Activity entry in series [5] is recorded as “Non-Toxic”; in series [8] it was “Non-Toxic”; in series [11], “Toxic”; in series [12], “Toxic”.
